Tested on: MS2 coat protein
Experiment: apparent Kd, MS2 coat protein; higher = weaker binding; RNA-MaP array; FMN 200 µM where present
How it was run: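 On Illumina sequencing-chip clusters, designs were transcribed by stalled E. coli RNA polymerase and titrated with SNAP-549-labelled MS2 coat protein (0.7 or 1.5 nM, doubling to 3 µM), without and then with constant ligand, in 100 mM Tris-HCl pH 7.5, 80 mM KCl, 4 mM MgCl2, BSA, DTT, yeast tRNA and Tween-20. Apparent Kd is the median of filtered per-cluster curve fits to green signal normalised to red-channel RNA signal and control-cluster median Fmax.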

[1] = designed as: OFF switch for flavin mononucleotide, no ligand
[2] = ligand present: flavin mononucleotide, designed as: OFF switch for flavin mononucleotide
[3] = ligand present: flavin mononucleotide, designed as: ON switch for flavin mononucleotide
[4] = designed as: ON switch for flavin mononucleotide, no ligand

UGUGCCUCGAGAGGAUAUACAUGAGGAUCACCCAUGUAAGUAGAGGUGGAAACACCUCUACAAAUGUAGAAGGCUCGAGGCACA
apparent Kd [1]: 20.6 nM
apparent Kd [2]: 58.3 nM

AUUAUAAUUGAAGGAUAUCUAUAUCCAACAUGAGGAUCACCCAUGUUGAGGAUCACCCAUGUAAAGGAGAAGGUUAAUUAUAAU
apparent Kd [3]: 24.6 nM

ACCUUACUGGUCAGGAUAUACAGUCUUUGGUGGGUGUAGAAGGGACAUGAGGAUCACCCAUGUAGGUUGCAGCA
apparent Kd [1]: 175 nM
apparent Kd [2]: 153 nM

UGGUUUGGGCUAGAUGCACAGACAUGAGGAUCACCCAUGUCUGAGGAUAUGCGUCAACAUAGGCAGCAGAAGGCAGACACUCGC
apparent Kd [1]: 15 nM
apparent Kd [2]: 22.2 nM

AGUUGGCGAGGAUAUACAUGAGGAUCACCCAUGUGAGAGAUACUAGUGAGGUCGAUUAGUAGAAGGCGCUGACA
apparent Kd [1]: 31.1 nM
apparent Kd [2]: 439 nM

UGGUUCCUGCAGAAGGUGUAGGCGACUUGCUUGCAAGGAUAUGCACAUGAGGAUCACCCAUGUAGCUAAAAGUUUGCAACGUGG
apparent Kd [1]: 12.8 nM
apparent Kd [2]: 65.1 nM

UUAAUUUGGUGAUAUUAUGACAUUAGAAGGCUGUACAUGUUGAUACAUGAGGAUCACCCAUGUAUAGAGGAUAUAGACAAUUUU
apparent Kd [1]: 48 nM
apparent Kd [2]: 105 nM

UGGUACUAGGGAGGAUAUGGGACGAUACAUGAGGAUCACCCAUGUUUAAGAAUGCCGAGAGGCAACUAGAAGGCCCUAGUACCU
apparent Kd [4]: 494 nM
apparent Kd [3]: 21.7 nM

AAAAAACAUGAGGAUCACCCAUGUAAUAAAACGUCAGGAUAUUGAUUUUAUUAUUUAUUGCAAGAAGGGACAAAAA
apparent Kd [4]: 56.5 nM
apparent Kd [3]: 24 nM

GGUUGUCAUAGUCAUCCUUUCCGUACAUGAGGAUCACCCAUGUAGGAUAUGCUACUCACAGUGUGGCAGAAGGGCGUGUGUCUU
apparent Kd [2]: 19.4 nM

CUGGGCGGUUUGCCCACACUGUCACAGGAUAUGCCCAAAACAUGAGGAUCACCCAUGUCAAAUACGCAGAAGGGUGAUCGGAAC
apparent Kd [4]: 107 nM
apparent Kd [3]: 62.5 nM

UUGGACGUCGUAGGAUAUGUAGGAUAUUCCUACAUGAGGAUCACCCAUGUUGACAUCGAAGAAGGACAGAAGGACGAUGUCCAU
apparent Kd [4]: 88 nM
apparent Kd [3]: 5.29 nM

GUGCGUGGCUAGGAUAUUGUGGAGUUUAGUCAGCGAGAAGGAGCCACAUGAGGAUCACCCAUGUGGUGAAGCUC
apparent Kd [1]: 19.9 nM
apparent Kd [2]: 75 nM

UUGCCUCAGAACAUGAGGAUCACCCAUGUGCUGUGGGCAACAUAGGAUAUGAUGGUAUUAUACCGUCAGAAGGAUGAUGGUACU
apparent Kd [4]: 5.34 nM
apparent Kd [3]: 5.06 nM

GUGACGAAUGUAGGAUAUGCUGAGGAAUACUCAGCAGAAGGACAUGAGGAUCACCCAUGUCAUCCUUAUAAUAAAUAUCGUCAC
apparent Kd [1]: 13.4 nM
apparent Kd [2]: 17.7 nM

GCCUUAUCGGUCAGGAUAUACACUUGUUAGUUGUUGUAGAAGGGACAUGAGGAUCACCCAUGUACAUUACAUUG
apparent Kd [1]: 23.2 nM
apparent Kd [2]: 58.5 nM

AUUAUAUAGACAGGAUAUAGAAUAUUAUUUUAACAUGAGGAUCACCCAUGUAACCUUAUGUGUAGCUAGAAGGGUCAUUUAUUA
apparent Kd [1]: 89.9 nM
apparent Kd [2]: 162 nM

CAUGGGACUUCCUCGCGGAACAUGAGGAUCACCCAUGUUGCGGAGGAUAUACUUCGGCGCUCCGAGUAGAAGGCUGCAGAUCCC
apparent Kd [1]: 24.4 nM
apparent Kd [2]: 33.1 nM

AAGAAGUGAGGAUAUGCUGCUCGUCACUUGCGUGAUGAGUAGCAGAAGGCACAUGAGGAUCACCCAUGUGAAGA
apparent Kd [1]: 25.1 nM
apparent Kd [2]: 42.2 nM

AGAAGACAUGAGGAUCACCCAUGUGGGAUUAUGGGAGGAUAUACAAAGACGAGAGUCAGAGUAGAAGGCCUAGGAC
apparent Kd [4]: 65.6 nM
apparent Kd [3]: 26.7 nM

CUUCUGUGAGGAUAUUAGUAGUAAAUAAAUAAAAUUAUUACUGAGAAGGCACAUGAGGAUCACCCAUGUUCCUC
apparent Kd [1]: 35.1 nM
apparent Kd [2]: 392 nM

UGUCGGAGCAUAGGAUAUUACAUGAGGAUCACCCAUGUAUGAACCAAUAGCUGGAAACAGCAAUGUAAGAAGGCUGCUCCGACA
apparent Kd [1]: 5.16 nM
apparent Kd [2]: 8.98 nM

AGCUGUGGCCGAGGAUAUCUAACAAUCCCAACCGAAAUAUAAUCGGACAUGAGGAUCACCCAUGUAGAGAAGGCGGUCUCAGCA
apparent Kd [1]: 208 nM
apparent Kd [2]: 329 nM

AGGUAAGAGUUAAUUGUGACGGUGAGAAGGCAAUAGUUUGUGACCGACAUGAGGAUCACCCAUGUUGAGGAUAUCACCACCUAC
apparent Kd [1]: 9.59 nM
apparent Kd [2]: 40.1 nM

GGAACUCAUGUAGGAUAUGCAUGGCGAAGCUACGCAGAAGGACAUGAGGAUCACCCAUGUUCUAGCGUCUGGAUACAGAUGCAA
apparent Kd [1]: 169 nM
apparent Kd [2]: 130 nM

AACUUCAGAGGAUAUACAUGAGUGAAAAAAGUCUGAUAACUACAUGAGGAUCACCCAUGUAGAAGGCUGUAGCA
apparent Kd [1]: 29.1 nM
apparent Kd [2]: 35.4 nM

UGGAUGGUAUGAGGAUAUGCGCGCGAAACGCGCGCAGAAGGCAUGUCAAUAGACAUGAGGAUCACCCAUGUAUUAUCCAUCCAC
apparent Kd [4]: 192 nM
apparent Kd [3]: 13 nM

UGAUCUAGCGGAGGAUAUACAUGAGGAUCACCCAUGUAGAUAUCAUGACCGUAGUCGUGUAUCGUGUAGAAGGCCGCUAGAUCU
apparent Kd [1]: 12.7 nM
apparent Kd [2]: 24 nM

AGACGGAGCUGAGGAUAUAACAUGAGGAUCACCCAUGUAAGUCUCCAGGAAACUGGAGACAAAUGUUAGAAGGCAGCUCCGUCA
apparent Kd [1]: 39.8 nM
apparent Kd [2]: 51.2 nM

AACUCACAUGAGGAUCACCCAUGUGAGGAUAUAUAAAUAUAUAUGUUAUUAUAUAUUUAUAGAAGGCGCGUGAU
apparent Kd [1]: 44.1 nM
apparent Kd [2]: 46.9 nM

GGUUAUAUAACAUGAGGAUCACCCAUGUGAGUGGUCCGAAUAUAGGAUAUCCACACGAGAAGUGUGGAGAAGGAUAAUUUAUUA
apparent Kd [1]: 40.7 nM
apparent Kd [2]: 206 nM

GCCAUCACGUGAGGAUAUGCUCCCGUUUCGGGAGCAGAAGGCAUGUCAUCAGACAUGAGGAUCACCCAUGUAGUUAAGAUGGCA
apparent Kd [4]: 43.6 nM
apparent Kd [3]: 13.1 nM

GCCGGAUUUGUGAGGAUAUACCUAUGGAUACAUAGGUAGAAGGCACAUGAGGAUCACCCAUGUUCCUCUCCGGC
apparent Kd [1]: 49 nM
apparent Kd [2]: 582 nM

ACAUGAGGAUCACCCAUGUGAUGAUCUCCCAUGUUAUAUUUCAGAAGGCUCGUGUGUUUGAUGAGAGAGGAUAUGGAAUAUACG
apparent Kd [1]: 377 nM
apparent Kd [2]: 258 nM

AUCCGGCGUGUAGGAUAUGGAAACGAUUAGGAUCCAGAAGGACAUGAGGAUCACCCAUGUACAUGUAAACAGUCAUCACCGGAA
apparent Kd [1]: 14.5 nM
apparent Kd [2]: 52.2 nM

GUAGCUAUCGGAGGAUAUUCAUACCGGAAAAGGACAUGAGGAUCACCCAUGUGGUGAAAGCCUUGGGAGAAGGCCGAUAGCUAC
apparent Kd [4]: 484 nM
apparent Kd [3]: 191 nM
